Assay results reported in ChEMBL document CHEMBL3286328, “Characterization of proapoptotic compounds from the bark of Garcinia oblongifolia” (J Nat Prod, 2014).
Active and inactive are the calls of the source. No cut-off for these calls is given here.

Tests used:
HeLa [1] = experiment: Cytotoxicity against human HeLa cells assessed as decrease in cell viability after 72 hrs by MTT assay; assay type: functional, cell-based
Procedure, shortened: (§1)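 For each cell line, 3000 cells per well were cultured overnight, then given fresh medium with compound. Each compound was tested at ≥7 concentrations in a 3-fold dilution series, with a final DMSO-stock dilution of at least 1000-fold. After 72 h, viability was read by MTT (OD 595 nm). Inhibition was calculated as 1 − [(T72 − C0)/(C72 − C0)] against the 0.1% DMSO control and fitted sigmoidally versus log concentration. Values are mean ± SD, n = 3.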

HeLa [2] = experiment: Induction of apoptosis in human HeLa cells assessed as morphological and condensed or fragmented DNA at 10 uM after 72 hrs by Hoechst 33342 staining in presence of z-VAD-fmk; assay type: functional, cell-based
Procedure, shortened: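 HeLa cells were treated with compound (10 μM) alone or with zVAD-fmk (50 μM) for 72 h. Controls were medium with 0.1% DMSO, with or without zVAD-fmk. Cells were stained with Hoechst 33342, washed three times with PBS, and imaged by phase contrast and fluorescence microscopy for cell and nuclear morphology.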

HeLa [3] = experiment: Cytotoxicity against human HeLa cells assessed as decrease in cell viability at 10 uM after 72 hrs by MTT assay; assay type: functional
Procedure, shortened: (§2)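 HeLa cells were exposed to compound at 10 μM for 72 h. Vehicle was medium with 0.1% DMSO; paclitaxel (500 nM) was the positive control. MTT (5 mg/mL stock in PBS) was added for 2 h at 37 °C. Crystals were dissolved in 10% SDS/0.01 M HCl for 24 h at 37 °C, and OD was read at 595 nm. Viability at 0 h was set to 100. Three independent experiments.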

MCF7 [4] = experiment: Cytotoxicity against human MCF7 cells assessed as decrease in cell viability after 72 hrs by MTT assay; assay type: functional, cell-based; conditions: MCF7, 72 h; procedure, shortened: as §1
HepG2 = experiment: Cytotoxicity against human HepG2 cells assessed as decrease in cell viability after 72 hrs by MTT assay; assay type: functional, cell-based; conditions: HepG2, 72 h; procedure, shortened: as §1
[5] = Cytotoxicity against human HeLaC3 sensor cells assessed as decrease in YFP/CFP emission ratio within 72 hrs by FRET assay; assay type: functional, HeLa C3
Procedure, shortened: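 HeLa-C3 cells stably express a CFP–DEVD linker–YFP FRET caspase-3 sensor. Cells were seeded at 7500 per well, and after 12−16 h a background-subtracted baseline was read (excitation 440 nm; emission 486 nm CFP, 535 nm YFP). Compound at 10 μM was added in fresh medium, with 0.1% DMSO vehicle and 500 nM paclitaxel as positive control. Plates were read repeatedly for up to 72 h. An active compound lowers the YFP/CFP ratio to 3 or below.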

[6] = Cytotoxicity against human HCT15 cells assessed as decrease in cell viability after 72 hrs by MTT assay; assay type: functional, cell-based; conditions: HCT-15, 72 h; procedure, shortened: as §1
MDA-MB-435 = experiment: Cytotoxicity against human MDA-MB-435 cells assessed as decrease in cell viability after 72 hrs by MTT assay; assay type: functional, cell-based; conditions: MDA-MB-435, 72 h; procedure, shortened: as §1
HCT-116 = experiment: Cytotoxicity against human HCT116 cells assessed as decrease in cell viability after 72 hrs by MTT assay; assay type: functional, cell-based; conditions: HCT-116, 72 h; procedure, shortened: as §1
MCF7 [7] = experiment: Cytotoxicity against human MCF7 cells overexpressing HER2 assessed as decrease in cell viability after 72 hrs by MTT assay; assay type: functional, cell-based; conditions: MCF7, 72 h; procedure, shortened: as §1
HeLa [8] = experiment: Cytotoxicity against human HeLa cells assessed as decrease in cell viability at 10 uM after 72 hrs by MTT assay relative to control; assay type: functional; procedure, shortened: as §2
HeLa [9] = experiment: Induction of apoptosis in human HeLa cells assessed as caspase-3 activation at 10 uM after 24 hrs; assay type: functional, cell-based
Procedure, shortened: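 HeLa cells were treated for 24 h with compound (10 μM), against 0.1% DMSO vehicle; the positive control was UV for 3 min, harvested after 6 h. Lysates were made in Tris pH 7.5/Triton buffer with protease inhibitors. A sample of 50 μg protein was incubated with Ac-DEVD-AMC in HEPES pH 7.5 buffer for 1 h at 37 °C in the dark. Fluorescence was read at 355/460 nm and expressed as net reading per μg protein.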

SMILES | IC50 (HeLa [1]) | Activity (HeLa [2]) | viability at 10 µM (HeLa [3]) | IC50 (MCF7 [4]) | IC50 (HepG2) | Ratio [5] | IC50 [6] | IC50 (MDA-MB-435) | IC50 (HCT-116) | IC50 (MCF7 [7]) | fold change (FC) (HeLa [8]) | Activity (HeLa [9])
COc1cc(O)c2c(=O)c3ccc(O)c(O)c3oc2c1CCC(C)(C)O [NIGROLINEAXANTHONE T] | 4.7 µM | inactive | 50% | 3 µM | 4.8 µM | 3 | 2.4 µM | 9 µM | 3.7 µM | 3.8 µM | – | –
CC(C)=CCC/C(C)=C/C[C@H]1C(C)(C)[C@@]2(CC=C(C)C)C(=O)c3c(oc4cc(O)c(O)cc4c3=O)[C@](CC=C(C)C)(C2=O)C1(C)C [OBLONGIFOLIN F] | 4.2 µM | inactive | 50% | 3 µM | 7.7 µM | 3 | 4.9 µM | 16.5 µM | 2.9 µM | 5.1 µM | >30 | Active
CC(C)=CCC/C(C)=C/C[C@@H]1C(C)(C)[C@@]2(CC=C(C)C)C(=O)c3c(oc4cc(O)c(O)cc4c3=O)[C@](CC=C(C)C)(C2=O)C1(C)C [OBLONGIFOLIN G] | 3.9 µM | inactive | 50% | 2.6 µM | 7.7 µM | 3 | 4 µM | 16.5 µM | 2.9 µM | 2.9 µM | >30 | Active
CC1(C)C=Cc2cc3c(=O)c4c(O)cc(O)cc4oc3c(O)c2O1 | 4.9 µM | inactive | 50% | 11.7 µM | 10.1 µM | 3 | 5.1 µM | 3.9 µM | 4.7 µM | 34.4 µM | – | –
CC(C)=CCC/C(C)=C/C[C@@H]1C[C@]2(CC=C(C)C)C(=O)[C@@](CC=C(C)C)(C(=O)C(C(=O)c3cccc(O)c3)=C2O)[C@@]1(C)CCC=C(C)C [GARCICOWIN B] | 10.8 µM | inactive | 50% | 10.8 µM | 6.2 µM | 3 | 9.6 µM | 12.6 µM | 6 µM | 19.1 µM | – | –
